Bioassay records: PubChem BioAssay, several laboratories
Arrestin-AP2 inh – inhibitors of beta-arrestin/AP2 binding, primary screen, biochemical, GPCR trafficking, flow cytometry; beta-arrestin 1 C-terminal peptide binding to AP2 beta2-adaptin appendage (human); FITC-arrestin peptide / GST-AP2 beads; AP2 beta2 appendage carries R879A mutation; inhibition, % at 10 µM; 0.31% of 340,000 active; AID 504490, 2011;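 active = inhibition above a set limit, near 3 SD of compounds lacking own fluorescence, cut at about 54% in these data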
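System: GST-AP2 R879A glutathione beads | Also added: FITC-arrestin peptide, 50 nM | Times: 12 min plus 1 h, RT | Signal: Bead flow cytometry, FITC channel | Buffer or medium: PBS with 0.05% Tween 20 and 0.1% BSA | Read-out basis: Percent drop in bead-associated FITC signal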
sPLA2-III inh – human group III sPLA2 inhibitors, primary screen, biochemical, QFRET, BODIPY PC-A2 liposome substrate; QFRET BODIPY PC-A2 liposome hydrolysis, fluorescence; AID 743126, 2013; 0.56% of 370,000 active; inhibition, % at 12.2 µM;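 active = inhibition above mean plus 3 SD of compounds lying within the high and low control bounds, cut at about 19% in these data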
PLC-beta3 inh – human PLC-beta3 inhibitors, primary screen, biochemical, fluorescence | 1-phosphatidylinositol 4,5-bisphosphate phosphodiesterase beta-3 (Homo sapiens), Q01970 | Purified PLC-beta3, fluorogenic substrate | inhibition, % at 12.2 µM | 0.18% of 370,000 active | AID 720704, 2013; in the data active = inhibition above about 11%
proCasp3 act – activators of human procaspase-3 D3A mutant, primary screen, biochemical, absorbance, PC-3 D3A mutant, single concentration; Caspase-3 (Homo sapiens), P42574; recombinant procaspase-3 D3A, Ac-DEVD-pNA absorbance 405 nm; activation, % at 8.5 µM; 0.11% of 330,000 active;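 active = activation above the mean of all tested compounds plus 3 SD, cut at about 21% in these data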
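Compound: 8.5 µM single point, 0.8% DMSO / Material: Autoprocessing-dead procaspase-3 D3A mutant enzyme / Timing: 1 h preincubation plus 2 h reaction at 25 °C / Medium: Zinc-free HEPES/NaCl buffer with 0.01% Triton X-100 at pH 7.4 / Technique: 405 nm absorbance of p-nitroaniline, reads at 0 and 120 min / Repeats: one well per compound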
PLC-gamma1 inh – PLC-gamma1 enzyme inhibitors, primary screen, biochemical, fluorescence, purified enzyme. 1-phosphatidylinositol 4,5-bisphosphate phosphodiesterase gamma-1 (Homo sapiens), P19174. fluorogenic substrate. inhibition, % at 12.2 µM. 0.84% of 370,000 active; in the data active = inhibition above about 9.5%
procasp7 counter – procaspase-7 activators, primary screen, counter-screen for procaspase-3 activator project, biochemical, absorbance, HTS, human. AID 463210, 2010. 0.093% of 330,000 active. activation, % at 8.5 µM. Caspase-7 (Homo sapiens), P55210. recombinant procaspase-7, Ac-DEVD-pNA absorbance 405 nm; D23A/D198A/D206A triple mutant, cannot self-cleave; scale: DMSO 0, 5 µM enzyme 100;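 active = percent activation above the screen-wide mean plus 3 SD, cut at about 25% in these data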
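Assay system – Uncleavable procaspase-7 mutant enzyme · Quantity – 2 µM procaspase-7 mutant as dispensed · Times – 1 h preincubation, 2 h reaction · Dosing – single nominal 8.5 µM compound dose, 0.8% DMSO final · Buffer or medium – Zinc-free 50 mM HEPES buffer, pH 7.4, with NaCl and Triton X-100 · Detection – Epi-absorbance of released pNA at 405 nm, two timepoints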
Hits are given with their value; . = inactive; / = no result given; ! = not active in a repeat. Hits are enriched below; roughly 1.9% of the tested compounds scored in any of these assays.

SMILES | Arrestin-AP2 inh | sPLA2-III inh | PLC-beta3 inh | proCasp3 act | PLC-gamma1 inh | procasp7 counter
CSc1ccc(CNC(=O)C2(C)CCCN(C(C)C)C2)cc1 (stereo not drawn) | / | . | . | / | . | /
N#Cc1ccc(/C=C2\CC3(OC(=O)C4CCCC4)CCCN2C3)cc1 (stereo not drawn) | / | . | . | / | . | /
CC(=O)c1c(C)oc2ccc(NS(=O)(=O)c3ccc(O)c(C(=O)O)c3)cc12 | . | . | . | . | 11 | .
Cc1cc(C)c2nc(NNC(=O)c3ccc(S(=O)(=O)N4CC(C)CC(C)C4)cc3)sc2c1 (stereo not drawn) | . | 41 | . | . | . | .
COc1ccc2cc(C[C@@H]3CC[C@@H](CNC(N)=O)O3)ccc2c1 | . | . | . | . | . | .
COc1ccc(S(=O)(=O)N2CCCCCC2)cc1NC(=O)CN1C(=O)CNC1=O | . | . | . | . | 11.2 | .
COc1ccc(-n2c(=O)c3ccccc3n(CC(=O)Nc3ccccc3OC)c2=O)cc1 | . | . | . | . | . | .
Cc1ccccc1Cn1cc(COC(=O)NCCc2ccccc2)nn1 | / | . | . | / | . | /
CC(C)(C)C(=O)NC(=S)NNC(=O)c1ccc(Cl)cc1Cl | . | 42 | . | . | . | .
CCN1/C(=C/c2ccc3ccccc3[n+]2CC)C=Cc2ccccc21 | . | 33 | . | . | . | .
COC(=O)[C@@]12C[C@@H](CC(=O)NCC3CCCCC3)C(=O)N(Cc3ccco3)C1=CCC(C)(C)C2 | / | . | . | / | . | /
CC(=O)OCC(=O)Nc1ccc(N=Nc2ccccc2)cc1 | . | . | . | . | . | .
Cc1c(NC(=O)CN2CC(C)OC(C)C2)c(=O)n(-c2ccccc2)n1C (stereo not drawn) | . | . | . | . | 14! | .
COC(=O)[C@]12C[C@H](CC(=O)NCCCCc3ccccc3)C(=O)N(Cc3ccco3)C1=C[C@H](C(C)C)O[C@@H]2C1CC1 | / | . | . | / | . | /
O=C(NC(=S)Nc1ccc(O)cc1)c1cncc(Br)c1 | . | 21.9 | . | . | . | .
CCCCCCCCCCCCCCCC[n+]1ccc(/C=N/O)cc1 | . | . | . | . | 17 | .
CSc1ccc(CNC(=O)C2(C)CCCN(C(C)=O)C2)cc1 (stereo not drawn) | / | . | 10.7 | / | . | /
CCc1nnc(NC(=O)C2CCCN(c3nc4ccccc4s3)C2)s1 (stereo not drawn) | . | . | . | . | 11 | .
O=C(NCCCl)c1ccc(OCc2ccccc2)cc1Cl | . | 22 | . | . | . | .
CCC(=O)N(Cc1cc(=O)[nH]c2ccccc12)c1ccccc1 | . | . | . | . | . | .
Cc1ccc(NC(=O)Nc2cccc(C)n2)c(C)c1 | . | . | . | . | . | .
CN(c1ccccc1)c1ccc(/C=C(/CCC(=O)O)c2nc3ccccc3s2)cc1[N+](=O)[O-] | . | 20 | . | / | . | /
C[C@@H]1CCN(C2CC2)S(=O)(=O)c2c(cccc2N2CC[C@@H](O)C2)O1 | / | . | . | / | . | /
Cc1cc(NC(=O)CSc2nnc3c(C)cc4c(C)ccc(C)c4n23)no1 | . | . | . | . | . | .
O=C1Cc2ccccc2C(=O)N1 | / | . | . | / | 11 | /
SMILES | Arrestin-AP2 inh | sPLA2-III inh | PLC-beta3 inh | proCasp3 act | PLC-gamma1 inh | procasp7 counter
CC(=NNC(=O)c1ccncc1)c1ccc2ccccc2c1O | . | 20 | . | / | . | /
Cc1ccc2nc(NNC(=O)c3ccc(S(=O)(=O)N4CCc5ccccc5C4)cc3)sc2c1 | . | 33 | . | . | . | .
CC(C)C[C@H](NC(=O)c1[nH]cnc1C(=O)N[C@@H](C)C(=O)OCc1ccccc1)C(=O)OCc1ccccc1 | . | . | . | . | 11.4 | .
COc1ccc(OC)c(C(c2nnnn2CCc2ccccc2)N2CCN(c3ccccc3)CC2)c1 (stereo not drawn) | . | . | . | . | 10.8 | .
Cc1sc2nc(CSCC(=O)NC(C)(C)C)[nH]c(=O)c2c1C | 55 | . | . | . | . | .
COc1ccc(C2=Nn3c(nnc3C3CCCCC3)SC2)cc1 | / | . | . | / | . | /
CC(=O)Nc1ccc(N2CCc3c(C)c(C#N)c4nc5ccccc5n4c32)cc1 | / | / | / | 64.9 | / | 89.6
O=C(CN1C(=O)COc2ccccc21)NCCN1CCCC1 | . | . | . | . | . | .
Cc1[nH]c(=O)c(C#N)c(C)c1Cc1ccc(Cl)cc1Cl | . | . | . | . | . | .
Brc1ccc(OCCCCCN2CCOCC2)cc1 | . | . | . | . | 9.7 | .
COc1cccc(C2C(C(=O)Nc3nc4ccccc4s3)=C(C)NC3=C2C(=O)CC(C)(C)C3)c1OC (stereo not drawn) | . | . | . | 45 | . | .
O=C(C[C@H]1CC[C@@H](NS(=O)(=O)c2ccccc2)[C@@H](CO)O1)NCc1ccc(Cl)c(Cl)c1 | / | . | . | / | . | /
O=C1C=CC(=O)c2c(O)c(CO)c(CO)c(O)c21 | 58 | . | . | / | . | /
CC(=O)N1[C@H](CO)[C@@H](c2ccccc2)[C@@H]1CN(C(=O)c1ccc(F)cc1)C(C)C | / | . | . | / | . | /
c1ccc(N=NC2=NN(c3ccccc3)CS2)cc1 | / | 29.5 | . | / | . | /
Cc1ccccc1CSc1nc2ccccc2c(=O)n1C | . | . | . | . | . | .
CC(C)N(C)c1ncnc2c1ncn2[C@H]1CN(CCN2CCOCC2)C[C@@H](CO)O1 | / | . | . | / | . | /
FC(F)(F)Oc1ccc(Cn2ccc3ccc(-c4ccc5ccn(Cc6ccc(OC(F)(F)F)cc6)c5c4)cc32)cc1 | / | . | . | / | . | /
COc1ccc(CC(N)c2csc(Nc3cc(Oc4ccccc4)ncn3)n2)cc1 (stereo not drawn) | / | . | . | / | . | /
Cc1occc1-c1nnc(SCC(=O)N2CCN(c3ncccn3)CC2)n1-c1ccccc1 | / | . | . | / | . | /
CCN(CC)C(=O)C1CCCN(Cc2ccccc2)C1 (stereo not drawn) | . | . | . | . | . | .
CCOC(=O)c1c(S(=O)(=O)Nc2ccccc2OCC)c(C)n(C)c1C | . | . | . | . | . | .
COC(=O)C1=C(C)N(Cc2ccccc2C(F)(F)F)C(=NCc2ccc3c(c2)OCO3)NC1c1cccc(F)c1 (stereo not drawn) | / | . | . | / | . | /
